The nature of series [1]: Antiinflammatory activity in human SAEC assessed as inhibition of Poly(I:C) induced CIG5 expression by measuring residual activity rate at 10 uM pretreated for 24 hrs followed by Poly(I:C) addition for 4 hrs by qRT-PCR analysis. The class given is functional. Conditions: time 28 hrs. An outline of the steps:
(§1)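 hSAECs pretreated with compound at 10 μM final for 24 h, then poly(I:C) 10 μg/mL for 4 h. CIG5 or IL-6 mRNA measured by qRT-PCR (ΔΔCt, normalized to PPIA). Residual activity given as % of poly(I:C)-alone control, mean ± SD of three independent measurements.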
For orientation: Quantitative PCR measures a nucleic acid by following its amplification.

A short description of series [2]: Antiinflammatory activity in human SAEC assessed as inhibition of Poly(I:C) induced IL-6 expression by measuring residual activity rate at 10 uM pretreated for 24 hrs followed by Poly(I:C) addition for 4 hrs by qRT-PCR analysis. The format is functional. Conditions: time 28 hrs. An outline of the steps:
as §1

The next series has as its system SAEC. Kind of series: Antiinflammatory activity in human SAEC assessed as decrease in H3K122Ac accumulation by immunofluorescence analysis. The class given is functional, cell-based. An outline of the steps:
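Immortalized human small airway epithelial cells stimulated with poly(I:C) at 10 μg/mL. H3K122Ac detected by immunofluorescence and quantified as fold change in total fluorescence intensity.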

Another series concerns Mus musculus. Kind of series: Antiinflammatory activity in C57BL/6 mouse model of poly(I:C)-induced acute airway inflammation assessed as decrease in H3K122Ac accumulation in lung tissue at 10 mg/kg, po administered 1 day prior to poly(I:C) stimulation by immunofluorescence analysis. The format is functional, organism-based. An outline of the steps:
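Same mouse model: 10 mg/kg po one day before, plus a second dose with intranasal poly(I:C) (300 μg). Lungs collected one day later. H3K122Ac detected by immunofluorescence on paraffin lung sections and quantified as fold change in total fluorescence intensity.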

A short description of series [3]: Antiinflammatory activity in human SAEC assessed as inhibition of Poly(I:C) induced CIG5 expression pretreated for 24 hrs followed by Poly(I:C) addition for 4 hrs by qRT-PCR analysis. The class given is functional, cell-based. An outline of the steps:
(§2)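 Poly(I:C) 10 μg/mL then added for 4 h. CIG5 or IL-6 mRNA measured by qRT-PCR (ΔΔCt, PPIA normalized). IC50 from a four-parameter fit, mean ± SD of three independent runs.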

A short description of series [4]: Aqueous solubility of the compound after 24 hrs by HPLC analysis. Conditions: buffer. The class given is physicochemical. An outline of the steps: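 Compound suspended in water and shaken 24 h at 25 °C, then centrifuged and filtered. Supernatant analyzed by C18 reverse-phase HPLC with one-point calibration against solutions of known concentration.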
A short description of series [5]: Antiinflammatory activity in human SAEC assessed as inhibition of Poly(I:C) induced IL-6 expression pretreated for 24 hrs followed by Poly(I:C) addition for 4 hrs by qRT-PCR analysis. The class given is functional, cell-based. An outline of the steps:
as §2

The target in the next series is CREB-binding protein (Homo sapiens, UniProt Q92793). Put plainly: Binding affinity CBP (unknown origin) incubated for 1 hr by TR-FRET assay.
CREB-binding protein, sequence (Q92793 whole entry): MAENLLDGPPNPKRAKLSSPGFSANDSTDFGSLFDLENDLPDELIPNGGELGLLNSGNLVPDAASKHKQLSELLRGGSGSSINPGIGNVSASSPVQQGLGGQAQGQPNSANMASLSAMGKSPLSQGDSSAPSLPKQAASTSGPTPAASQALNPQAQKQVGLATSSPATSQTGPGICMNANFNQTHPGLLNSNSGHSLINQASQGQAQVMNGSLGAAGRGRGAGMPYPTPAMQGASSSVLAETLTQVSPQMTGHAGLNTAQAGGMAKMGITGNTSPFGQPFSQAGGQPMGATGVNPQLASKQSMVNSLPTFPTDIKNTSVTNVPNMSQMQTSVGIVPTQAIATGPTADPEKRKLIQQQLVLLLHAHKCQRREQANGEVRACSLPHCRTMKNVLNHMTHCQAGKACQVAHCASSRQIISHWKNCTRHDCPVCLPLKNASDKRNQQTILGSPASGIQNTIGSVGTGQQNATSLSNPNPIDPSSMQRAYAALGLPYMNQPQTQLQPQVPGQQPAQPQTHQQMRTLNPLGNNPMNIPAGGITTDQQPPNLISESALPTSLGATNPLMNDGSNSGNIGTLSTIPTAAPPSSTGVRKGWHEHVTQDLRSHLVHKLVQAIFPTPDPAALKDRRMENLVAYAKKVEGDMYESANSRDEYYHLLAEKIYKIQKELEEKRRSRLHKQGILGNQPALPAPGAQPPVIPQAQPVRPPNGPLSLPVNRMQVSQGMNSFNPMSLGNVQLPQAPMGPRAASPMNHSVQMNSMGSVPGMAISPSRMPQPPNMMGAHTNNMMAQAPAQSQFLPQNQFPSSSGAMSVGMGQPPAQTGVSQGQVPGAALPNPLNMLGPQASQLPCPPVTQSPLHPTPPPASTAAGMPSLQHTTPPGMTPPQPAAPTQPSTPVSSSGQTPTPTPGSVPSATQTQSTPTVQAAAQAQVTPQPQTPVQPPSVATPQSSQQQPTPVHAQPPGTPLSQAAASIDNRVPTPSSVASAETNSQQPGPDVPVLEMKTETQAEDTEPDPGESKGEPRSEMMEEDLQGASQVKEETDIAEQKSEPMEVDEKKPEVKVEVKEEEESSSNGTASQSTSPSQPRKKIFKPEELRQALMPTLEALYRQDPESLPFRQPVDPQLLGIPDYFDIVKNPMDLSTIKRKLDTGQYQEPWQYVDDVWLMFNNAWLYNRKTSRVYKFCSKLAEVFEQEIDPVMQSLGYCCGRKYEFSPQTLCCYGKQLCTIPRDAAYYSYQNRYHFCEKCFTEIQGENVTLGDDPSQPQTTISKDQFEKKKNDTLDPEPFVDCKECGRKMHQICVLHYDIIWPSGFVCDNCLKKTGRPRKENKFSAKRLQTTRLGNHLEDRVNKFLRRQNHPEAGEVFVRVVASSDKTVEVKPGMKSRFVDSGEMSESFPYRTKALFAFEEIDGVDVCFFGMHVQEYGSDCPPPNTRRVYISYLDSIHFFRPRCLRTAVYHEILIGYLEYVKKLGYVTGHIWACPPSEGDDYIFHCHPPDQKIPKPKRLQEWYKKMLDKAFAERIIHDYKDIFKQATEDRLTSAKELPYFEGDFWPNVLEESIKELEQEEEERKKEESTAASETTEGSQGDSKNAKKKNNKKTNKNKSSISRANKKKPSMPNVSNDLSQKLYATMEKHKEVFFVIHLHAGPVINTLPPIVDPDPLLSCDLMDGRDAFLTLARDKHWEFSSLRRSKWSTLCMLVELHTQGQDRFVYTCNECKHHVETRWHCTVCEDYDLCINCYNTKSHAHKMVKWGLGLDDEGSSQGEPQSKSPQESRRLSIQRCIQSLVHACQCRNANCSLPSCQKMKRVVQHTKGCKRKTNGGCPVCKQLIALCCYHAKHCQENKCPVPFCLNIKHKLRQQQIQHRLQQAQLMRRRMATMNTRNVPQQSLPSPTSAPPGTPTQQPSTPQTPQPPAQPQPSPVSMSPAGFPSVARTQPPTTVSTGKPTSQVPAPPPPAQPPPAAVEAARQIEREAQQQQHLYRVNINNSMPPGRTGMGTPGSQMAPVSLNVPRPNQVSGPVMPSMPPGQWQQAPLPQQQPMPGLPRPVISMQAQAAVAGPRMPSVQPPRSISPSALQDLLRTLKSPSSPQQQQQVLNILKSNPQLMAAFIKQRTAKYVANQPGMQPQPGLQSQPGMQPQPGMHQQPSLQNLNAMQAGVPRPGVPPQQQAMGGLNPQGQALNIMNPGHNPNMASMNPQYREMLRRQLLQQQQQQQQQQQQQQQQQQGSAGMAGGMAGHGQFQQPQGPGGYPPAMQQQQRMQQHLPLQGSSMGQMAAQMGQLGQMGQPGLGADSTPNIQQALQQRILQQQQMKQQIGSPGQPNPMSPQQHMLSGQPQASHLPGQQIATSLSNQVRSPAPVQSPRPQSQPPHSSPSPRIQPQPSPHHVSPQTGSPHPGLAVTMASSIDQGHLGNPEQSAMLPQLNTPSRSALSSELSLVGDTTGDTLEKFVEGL
In series [6] the target is T1, Bromodomain testis-specific protein (Homo sapiens, UniProt Q58F21). Kind of series: Binding affinity BRDT BD1 (unknown origin) incubated for 1 hr by TR-FRET assay. In general terms: Time-resolved FRET reads energy transfer from a long-lived donor to a nearby acceptor.
The target of series [7] is T1, Bromodomain testis-specific protein. Kind of series: Binding affinity BRDT BD2 (unknown origin) incubated for 1 hr by TR-FRET assay.

In brackets after ≈: the same amount, converted by molar mass. Activity calls are given as the source filed them. The rule behind the calls is not given here.

With `COC(=O)[C@@H]1CCCN1S(=O)(=O)c1ccccc1NC(=O)Nc1ccc(C(F)(F)F)cc1`, the Activity in series [1] was 12.6%; in series [2], 2.63%.
The term IC50 denotes the concentration needed to halve the response being measured. Take `Cc1sc2c(c1C)C(c1ccc(Cl)cc1)=N[C@@H](CC(=O)OC(C)(C)C)c1nnc(C)n1-2`: the result with SAEC and in the series with Mus musculus was Active. The Activity in [1] turned out to be 2.6%; in [2], 8.1%. Besides, the IC50 in series [3] amounted to 0.97 µM.
With `COC(=O)[C@@H]1CCCN1S(=O)(=O)c1ccc(NC(=O)Nc2ccc(C(F)(F)F)c(Cl)c2)cc1`, the Activity in series [1] stood at 74.7%; in [2], 37.9%.
As a reminder, the solubility is how much of the substance goes into solution per volume. As to `Cc1cc(/N=N/c2ccc(S(=O)(=O)NC3CCCC3)cc2)c(N)cc1O`, the solubility in [4] worked out at 12.8 µg/mL (≈ 34.2 µM). For the same molecule, the results for the Activity in series [1] and in [2] were 15.6% and 0.91%, respectively.
In the case of `O=C(Nc1ccc(C(F)(F)F)cc1)Nc1ccc(S(=O)(=O)NC2CCCC2)cc1`, the Activity in series [1] is 28%; in series [2], 190%.
The corresponding values for `COC(=O)[C@@H]1CCCN1S(=O)(=O)c1ccc(NC(=O)Nc2ccccc2)cc1` are 75.3% and 237%.
With `COC(=O)[C@@H]1CCCN1S(=O)(=O)c1cccc(NC(=O)Nc2ccc(C(F)(F)F)cc2)c1`, the figures for the Activity in series [1] and in series [2] were 163% and 19.9%, respectively.
The corresponding values for `COC(=O)[C@H]1CCCN1S(=O)(=O)c1ccc(NC(=O)Nc2ccc(C(F)(F)F)cc2)cc1` are 2.21% and 0.47%.
Regarding `CCOC(=O)[C@H]1CCCN1S(=O)(=O)c1ccc(NC(=O)Nc2ccc(C(F)(F)F)cc2)cc1`, the Activity is listed as 4.74% in series [1] and 0.57% in [2].
For `CN1CCN(C(=O)[C@@H]2CCCN2S(=O)(=O)c2ccc(NC(=O)Nc3ccc(C(F)(F)F)cc3)cc2)CC1`, the Activity in series [1] was 5.47%; in series [2], 6.63%.
In the same order, the values of `COC(=O)[C@@H]1CCCN1S(=O)(=O)c1ccc(NC(=O)Nc2ccc(OC(F)(F)F)cc2)cc1` are 20.5% and 14.3%.
With `COC(=O)[C@@H]1CCCN1S(=O)(=O)c1ccc(NC(=O)c2ccc(C(F)(F)F)cc2)cc1`, the Activity in [1] is given as 105%; in series [2] it was 71%.
Regarding `O=C(Nc1ccc(N2CCS(=O)(=O)CC2)cc1)Nc1ccc(C(F)(F)F)cc1`, the values for the Activity in [1] and in [2] were 6.14% and 73.6%, respectively.
The corresponding values for `CC(=O)N1CCN(S(=O)(=O)c2ccc(NC(=O)Nc3ccc(C(F)(F)F)cc3)cc2)CC1` are 20% and 15.2%.
Turning to `O=C(Nc1ccc(C(F)(F)F)cc1)Nc1ccc(S(=O)(=O)N2CCC(N3CCCC3)CC2)cc1`, the Activity in series [1] is on record as 10%; in [2], 0.31%.
As to `O=C1CCc2cc(NC(=O)Nc3ccc(C(F)(F)F)cc3)ccc2N1`, the figures for the Activity in [1] and in series [2] were 3.34% and 106%, respectively.
The corresponding values for `COC(=O)[C@@H]1CCCN1S(=O)(=O)c1ccc(N/N=C(\C#N)C(=O)c2ccc(OC(F)(F)F)cc2)cc1` are 1.02% and 17.5%.
The corresponding values for `COC(=O)c1ccc(NC(=O)[C@@H]2CCCN2S(=O)(=O)c2ccc(NC(=O)Nc3ccc(C(F)(F)F)cc3)cc2)cc1` are 4.58% and 23.7%.
In the same order, the values of `O=C(Nc1ccc(C(F)(F)F)cc1)Nc1ccc(S(=O)(=O)N2CCC[C@H]2C(=O)O)cc1` are 214% and 25.3%.
Regarding `COC(=O)[C@@H]1CCCN1S(=O)(=O)c1ccc(NC(=O)Nc2ccc(OC)cc2)cc1`, the Activity was determined as 73.3% in series [1] and 418% in series [2].
Turning to `COC(=O)[C@@H]1CCCN1S(=O)(=O)c1ccc(NC(=O)Nc2ccc(C(F)(F)F)cc2)cc1`, the half-inhibitory concentration (IC50) is 1.83 µM in series [5] and 1.35 µM in [3]. Further, the Activity is reported as 2.19% in series [1] and 3.42% in series [2].
As for `COC(=O)[C@@H]1CCCN1S(=O)(=O)c1ccc(NC(=O)Nc2ccc(C(F)(F)F)cc2)cc1OC`, the results for the Activity in series [1] and in series [2] were 59.5% and 22.5%, respectively.
In the same order, the values of `COC(=O)[C@@H]1CCCN1S(=O)(=O)c1ccc(NC(=O)Nc2ccc(F)cc2)cc1` are 28.8% and 149%.
For `COC(=O)[C@@H]1CCCN1S(=O)(=O)c1ccc(N(C(=O)Nc2ccc(C(F)(F)F)cc2)C(C)C)cc1`, the Activity in series [1] is 461%; in series [2] it was 62.8%.
The corresponding values for `O=C(Nc1ccc(C(F)(F)F)cc1)Nc1ccc(S(=O)(=O)N2CCCC2)cc1` are 24.3% and 102%.
Consider `COC(=O)[C@@H]1CCCN1C(=O)c1ccc(NC(=O)Nc2ccc(C(F)(F)F)cc2)cc1`, for which the Activity was determined as 5.79% in series [1] and 16.5% in series [2].
Turning to `Cc1ccc(S(=O)(=O)OC[C@@H]2CCCN2S(=O)(=O)c2ccc(NC(=O)Nc3ccc(C(F)(F)F)cc3)cc2)cc1`, the half-maximal inhibitory concentration (IC50) came to 4.31 µM in series [5] and 10.8 µM in [3]. For the same molecule, the Activity in [1] was found to be 0.63%; in series [2], 6.98%.
Turning to `COc1cc(OC)c2c(=O)[nH]c(-c3cc(C)c(OCCO)c(C)c3)nc2c1` [APABETALONE], the IC50 was over 10 µM at CREB-binding protein, 5.03 µM in [6] and 0.696 µM in [7].
Consider `COC(=O)[C@@H]1CCCN1S(=O)(=O)c1ccc(NC(=O)NCc2ccc(C(F)(F)F)cc2)cc1`, for which the values for the Activity in series [1] and in series [2] were 150% and 40.4%, respectively.
For the molecule `COC(=O)[C@@H]1CCCN1S(=O)(=O)c1ccc(NC(=O)Nc2cccc(C(F)(F)F)c2)cc1`, the Activity in [1] is reported as 4%; in series [2], 66.7%.
The corresponding values for `COC(=O)[C@@H]1CCCN1S(=O)(=O)c1ccc(NC(=O)Nc2ccc(O)cc2)cc1` are 326% and 45.2%.
As for `O=C(Nc1ccc(C(F)(F)F)cc1)Nc1ccc(S(=O)(=O)N2CCC[C@H]2C(=O)Nc2ccccc2)cc1`, the concentration for half-maximal inhibition (IC50) in series [5] came to 1.88 µM; in series [3], 2.06 µM. The Activity in series [1] was found to be 0.62%; in series [2], 13.7%.
As to `NC(=O)[C@@H]1CCCN1S(=O)(=O)c1ccc(NC(=O)Nc2ccc(C(F)(F)F)cc2)cc1`, the Activity in series [1] was found to be 22.6%; in [2] it was 12.7%.
In the same order, the values of `COC(=O)[C@@H]1CCCN1S(=O)(=O)c1ccc(NC(=O)Nc2ccc(C(F)(F)F)c(C)c2)cc1` are 64.7% and 42.5%.
Consider `COC(=O)[C@@H]1CCCN1S(=O)(=O)c1ccc(NC(=O)Nc2ccc(C(F)(F)F)cc2)c(F)c1`, for which the Activity in [1] is recorded as 137%; in series [2], 51.9%.
In the same order, the values of `O=C(Nc1ccc(C(F)(F)F)cc1)Nc1ccc(S(=O)(=O)N2CCC[C@H]2C(=O)Nc2ccccn2)cc1` are 1.12% and 32.8%.

Values taken from ChEMBL document CHEMBL5042517, “Discovery, X-ray Crystallography, and Anti-inflammatory Activity of Bromodomain-containing Protein 4 (BRD4) BD1 Inhibitors Targeting a Distinct New Binding Site” (J Med Chem, 2022).
